Source: ChEMBL document CHEMBL1212879, “Synthesis and T-type calcium channel blocking activity of novel diphenylpiperazine compounds, and evaluation of in vivo analgesic activity” (Bioorg Med Chem, 2010)
Activity calls are given as the source filed them.

Legend:
[1] = Inhibition of T-type Cav3 channel
How it was run: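 Whole-cell patch clamp on HEK293 cells stably expressing Cav3.1 (α1G). External solution was 140 mM NaCl, 2 mM CaCl2, 10 mM Hepes and 10 mM glucose, pH 7.4. Currents were evoked every 15 s by a 50 ms depolarizing voltage step.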

[2] = tested on: Rattus norvegicus; assay: Analgesic activity against formalin-induced inflammatory pain in rat assessed as reduction of time spent on paw licking, shaking or biting at 60 ug, sc administered after 50 mins at 5 mins intervals; conditions: route subcutaneous
[3] = tested on: Rattus norvegicus; assay: Antinociceptive activity against von Frey hair mechanically stimulated neuropathic pain in rat assessed as withdrawal threshold at 60 mg/kg, ip administered 2 weeks after surgery; assay type: functional, organism-based; set-up: dose 60 mg/kg
How it was run: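 Tail nerve injury rats (unilateral caudal trunk transection between S1 and S2 under enflurane) received a baseline test 2 weeks post-injury. They were then dosed at 60 mg/kg ip in methyl pyrrolidone/Tween 80/saline (1:1:8). Tail withdrawal to von Frey filaments was retested at 1, 3, 5 and 24 h. Versus baseline by one-way repeated-measures ANOVA with Bonferroni t-test.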

[4] = tested on: Rattus norvegicus; assay: Anti-warm allodynic activity in rat assessed as tail withdrawal latency at 60 mg/kg, ip measured within cut-off time of 15 seconds for up to 24 hrs; assay type: functional, organism-based; set-up: dose 60 mg/kg
How it was run: (§1)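 At 2 weeks, after a baseline test, 60 mg/kg was given ip in methyl pyrrolidone/Tween 80/saline (1:1:8). Tail withdrawal latency to 4 °C (cold) or 40 °C (warm) water immersion was read at 1, 3, 5 and 24 h, with a 15 s cut-off. Versus baseline by repeated-measures ANOVA with Bonferroni t-test.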

[5] = target: T1, Voltage-dependent T-type calcium channel subunit alpha-1G (Homo sapiens, UniProt O43497); assay: Inhibition of T-type alpha1G channel expressed in HEK293 cells by whole-cell patch-clamp method; assay type: cell-based
T1 sequence (O43497 whole entry): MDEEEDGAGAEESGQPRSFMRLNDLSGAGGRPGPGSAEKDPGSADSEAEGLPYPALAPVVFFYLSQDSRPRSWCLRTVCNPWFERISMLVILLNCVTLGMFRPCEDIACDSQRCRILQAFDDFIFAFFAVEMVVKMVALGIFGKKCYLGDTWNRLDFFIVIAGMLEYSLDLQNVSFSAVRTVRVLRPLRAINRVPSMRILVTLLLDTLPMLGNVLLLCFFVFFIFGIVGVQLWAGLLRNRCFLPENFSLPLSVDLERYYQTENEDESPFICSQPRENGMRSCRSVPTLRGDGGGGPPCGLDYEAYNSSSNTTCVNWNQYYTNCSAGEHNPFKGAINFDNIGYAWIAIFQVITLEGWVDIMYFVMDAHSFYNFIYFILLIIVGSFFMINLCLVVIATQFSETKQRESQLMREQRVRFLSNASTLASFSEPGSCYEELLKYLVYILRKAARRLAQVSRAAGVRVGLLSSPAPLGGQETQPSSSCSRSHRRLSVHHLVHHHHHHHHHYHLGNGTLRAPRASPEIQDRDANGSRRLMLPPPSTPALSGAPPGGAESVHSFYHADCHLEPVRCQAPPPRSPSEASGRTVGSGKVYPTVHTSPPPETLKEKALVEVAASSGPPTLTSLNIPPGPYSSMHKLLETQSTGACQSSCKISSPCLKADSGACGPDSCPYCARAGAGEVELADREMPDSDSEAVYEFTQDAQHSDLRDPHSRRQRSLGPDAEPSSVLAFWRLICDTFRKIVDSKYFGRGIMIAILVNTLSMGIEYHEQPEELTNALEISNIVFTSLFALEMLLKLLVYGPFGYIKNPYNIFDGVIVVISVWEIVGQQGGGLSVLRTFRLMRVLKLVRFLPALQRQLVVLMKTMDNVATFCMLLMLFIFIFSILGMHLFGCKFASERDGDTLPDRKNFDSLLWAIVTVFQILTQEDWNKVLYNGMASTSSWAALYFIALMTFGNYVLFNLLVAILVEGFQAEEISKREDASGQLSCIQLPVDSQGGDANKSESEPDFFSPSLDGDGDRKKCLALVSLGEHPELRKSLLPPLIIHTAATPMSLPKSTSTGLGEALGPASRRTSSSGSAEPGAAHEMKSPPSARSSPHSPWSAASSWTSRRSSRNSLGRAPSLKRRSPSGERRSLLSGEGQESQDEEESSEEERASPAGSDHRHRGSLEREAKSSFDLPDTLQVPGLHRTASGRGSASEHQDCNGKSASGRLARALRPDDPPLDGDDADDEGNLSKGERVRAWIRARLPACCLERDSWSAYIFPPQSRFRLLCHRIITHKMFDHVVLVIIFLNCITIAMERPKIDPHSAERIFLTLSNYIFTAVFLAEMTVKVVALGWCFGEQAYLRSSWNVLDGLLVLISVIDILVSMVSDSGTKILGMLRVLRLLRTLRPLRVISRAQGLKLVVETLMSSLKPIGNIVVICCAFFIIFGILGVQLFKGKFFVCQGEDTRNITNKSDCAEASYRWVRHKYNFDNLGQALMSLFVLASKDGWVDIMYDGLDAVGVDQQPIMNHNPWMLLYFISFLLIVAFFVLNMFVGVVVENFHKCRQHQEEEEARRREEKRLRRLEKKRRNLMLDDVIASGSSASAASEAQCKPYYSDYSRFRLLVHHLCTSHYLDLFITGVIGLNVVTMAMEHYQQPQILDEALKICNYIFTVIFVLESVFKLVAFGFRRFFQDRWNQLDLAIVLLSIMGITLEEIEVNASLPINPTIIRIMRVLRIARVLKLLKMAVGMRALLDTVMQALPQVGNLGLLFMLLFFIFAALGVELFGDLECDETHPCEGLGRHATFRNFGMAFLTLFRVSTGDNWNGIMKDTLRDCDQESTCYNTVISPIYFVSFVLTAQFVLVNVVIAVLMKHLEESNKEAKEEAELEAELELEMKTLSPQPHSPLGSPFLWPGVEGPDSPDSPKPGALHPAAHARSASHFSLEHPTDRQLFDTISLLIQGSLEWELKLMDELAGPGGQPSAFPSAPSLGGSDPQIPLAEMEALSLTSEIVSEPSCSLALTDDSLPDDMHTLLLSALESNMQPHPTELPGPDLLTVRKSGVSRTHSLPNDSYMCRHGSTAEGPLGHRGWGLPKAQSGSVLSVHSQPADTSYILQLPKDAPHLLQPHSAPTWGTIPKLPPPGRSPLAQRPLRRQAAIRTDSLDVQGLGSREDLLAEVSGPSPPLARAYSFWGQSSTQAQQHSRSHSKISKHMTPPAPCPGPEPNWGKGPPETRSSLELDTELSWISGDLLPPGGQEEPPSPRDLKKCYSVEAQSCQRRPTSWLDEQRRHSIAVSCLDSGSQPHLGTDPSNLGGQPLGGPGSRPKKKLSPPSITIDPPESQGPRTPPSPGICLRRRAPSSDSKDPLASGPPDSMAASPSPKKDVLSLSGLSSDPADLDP
How it was run: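 HEK293 cells stably expressing α1G (Cav3.1); whole-cell patch clamp. External solution in mM: 140 NaCl, 2 CaCl2, 10 Hepes, 10 glucose, pH 7.4.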

[6] = tested on: Rattus norvegicus; assay: Anti-cold allodynic activity in rat assessed as tail withdrawal latency at 60 mg/kg, ip measured within cut-off time of 15 seconds for up to 24 hrs; assay type: functional, organism-based; set-up: dose 60 mg/kg; how it was run: as §1
[7] = tested on: Rattus norvegicus; assay: Analgesic activity against formalin-induced inflammatory pain in rat assessed as reduction of pain behavior time at 60 µg/ 10 ul, sc administered after 10 mins at 5 mins intervals (reference value: 47.05 +/- 8.53 seconds); assay type: functional
[8] = target: Voltage-dependent N-type calcium channel subunit alpha-1B (Homo sapiens) (UniProt Q00975); assay: Inhibition of N-type Alpha-1B channel expressed in HEK293 cells by whole-cell patch-clamp method; assay type: cell-based; set-up: concentration or dose not given beside the values; conditions: concentration not given here
Sequence of Voltage-dependent N-type calcium channel subunit alpha-1B (Homo sapiens) (Q00975 whole entry, looked up): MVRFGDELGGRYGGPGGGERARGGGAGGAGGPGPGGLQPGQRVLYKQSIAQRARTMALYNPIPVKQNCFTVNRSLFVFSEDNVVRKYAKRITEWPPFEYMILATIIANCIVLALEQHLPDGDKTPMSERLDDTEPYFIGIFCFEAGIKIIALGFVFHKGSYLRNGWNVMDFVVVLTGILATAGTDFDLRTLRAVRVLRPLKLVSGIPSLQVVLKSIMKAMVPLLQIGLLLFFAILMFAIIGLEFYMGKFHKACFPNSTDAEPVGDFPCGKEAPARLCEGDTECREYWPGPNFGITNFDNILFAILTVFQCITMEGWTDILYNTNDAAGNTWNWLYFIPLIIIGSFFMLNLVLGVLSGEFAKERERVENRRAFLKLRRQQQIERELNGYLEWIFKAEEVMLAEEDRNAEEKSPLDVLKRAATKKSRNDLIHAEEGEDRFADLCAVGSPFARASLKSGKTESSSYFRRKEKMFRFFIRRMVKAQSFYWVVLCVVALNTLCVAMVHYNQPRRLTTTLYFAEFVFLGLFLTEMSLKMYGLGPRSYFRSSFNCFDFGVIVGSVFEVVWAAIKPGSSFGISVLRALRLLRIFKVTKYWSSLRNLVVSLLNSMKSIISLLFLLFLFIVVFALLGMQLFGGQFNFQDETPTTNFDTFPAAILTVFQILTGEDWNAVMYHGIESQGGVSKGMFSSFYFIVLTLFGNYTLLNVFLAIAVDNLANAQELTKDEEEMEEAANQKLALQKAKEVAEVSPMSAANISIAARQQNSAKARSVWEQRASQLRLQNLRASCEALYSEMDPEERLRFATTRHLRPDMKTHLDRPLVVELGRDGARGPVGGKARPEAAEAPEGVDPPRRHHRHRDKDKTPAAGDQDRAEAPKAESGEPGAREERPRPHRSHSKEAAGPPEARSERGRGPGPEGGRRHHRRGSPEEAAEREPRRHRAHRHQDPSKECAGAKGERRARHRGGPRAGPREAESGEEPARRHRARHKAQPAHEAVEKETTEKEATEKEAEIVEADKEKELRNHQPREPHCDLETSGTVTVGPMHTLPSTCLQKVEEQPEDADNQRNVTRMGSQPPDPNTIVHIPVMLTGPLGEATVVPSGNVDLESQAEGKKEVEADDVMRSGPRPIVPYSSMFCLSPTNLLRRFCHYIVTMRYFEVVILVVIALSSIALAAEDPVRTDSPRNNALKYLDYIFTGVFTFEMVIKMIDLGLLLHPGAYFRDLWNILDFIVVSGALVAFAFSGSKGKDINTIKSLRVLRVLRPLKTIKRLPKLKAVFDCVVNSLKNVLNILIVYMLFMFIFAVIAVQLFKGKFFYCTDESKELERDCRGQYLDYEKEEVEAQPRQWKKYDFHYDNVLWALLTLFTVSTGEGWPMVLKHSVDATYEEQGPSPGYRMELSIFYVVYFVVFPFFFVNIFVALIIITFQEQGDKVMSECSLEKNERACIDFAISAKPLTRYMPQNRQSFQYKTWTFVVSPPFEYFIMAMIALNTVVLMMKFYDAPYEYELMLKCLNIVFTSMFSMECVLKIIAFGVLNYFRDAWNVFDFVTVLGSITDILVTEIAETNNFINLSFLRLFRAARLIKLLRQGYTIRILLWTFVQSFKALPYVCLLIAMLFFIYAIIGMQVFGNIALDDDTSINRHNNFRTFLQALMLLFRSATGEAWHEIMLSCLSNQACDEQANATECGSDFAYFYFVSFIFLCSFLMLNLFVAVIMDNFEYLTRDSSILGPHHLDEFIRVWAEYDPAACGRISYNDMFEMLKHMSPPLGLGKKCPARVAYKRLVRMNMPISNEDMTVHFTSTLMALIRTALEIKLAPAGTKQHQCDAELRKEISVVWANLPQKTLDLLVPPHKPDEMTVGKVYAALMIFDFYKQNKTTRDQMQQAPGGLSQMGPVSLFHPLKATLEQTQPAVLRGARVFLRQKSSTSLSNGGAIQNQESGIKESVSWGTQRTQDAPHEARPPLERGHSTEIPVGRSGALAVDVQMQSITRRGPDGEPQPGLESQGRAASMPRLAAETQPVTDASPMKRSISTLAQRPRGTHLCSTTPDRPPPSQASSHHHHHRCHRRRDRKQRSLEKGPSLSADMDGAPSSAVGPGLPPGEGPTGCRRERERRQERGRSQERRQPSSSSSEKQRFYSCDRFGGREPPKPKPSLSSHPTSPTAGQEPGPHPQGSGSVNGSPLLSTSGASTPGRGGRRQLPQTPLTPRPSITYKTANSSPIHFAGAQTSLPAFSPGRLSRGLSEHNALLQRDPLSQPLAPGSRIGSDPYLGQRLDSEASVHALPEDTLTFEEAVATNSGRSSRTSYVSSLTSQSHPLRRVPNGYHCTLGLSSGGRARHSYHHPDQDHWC

[9] = target: Voltage-dependent N-type calcium channel subunit alpha-1B (Homo sapiens) (UniProt Q00975); assay: Inhibition of N-type Alpha-1B channel expressed in HEK293 cells at 10 uM by whole-cell patch-clamp method; assay type: cell-based
[10] = tested on: Rattus norvegicus; assay: Analgesic activity against formalin-induced inflammatory pain in rat assessed as reduction of time spent on paw licking, shaking, biting at 60 ug, sc administered after 50 mins at 5 mins intervals(reference value: 334.21 +/- 51.10 seconds); conditions: route subcutaneous
[11] = target: Voltage-dependent T-type calcium channel subunit alpha-1H (Homo sapiens, UniProt O95180); assay: Inhibition of T-type Cav3.2 channel
[12] = target: Voltage-dependent T-type calcium channel subunit alpha-1I (Homo sapiens, UniProt Q9P0X4); assay: Inhibition of T-type Cav3.3 channel
[13] = target: T1, Voltage-dependent T-type calcium channel subunit alpha-1G; assay: Inhibition of T-type Cav3.1 channel
[14] = Inhibition of L-type calcium channel

| SMILES | IC50 [5] [nM] | inhibition [8] [%] | also measured |
| --- | --- | --- | --- |
| O=c1[nH]c2ccccc2n1C1CCN(CCCC(c2ccc(F)cc2)c2ccc(F)cc2)CC1 |  |  | INH [1]: 40 nM |
| NCCCC(=O)N1CCN(C(c2ccccc2)c2ccc(Cl)cc2)CC1 (stereo not drawn) | 3710 | 10 | Time [2]: 62.57 s; Activity [3]: Active; Activity [4]: Active; Activity [6]: Active; Time [7]: 2.41 s |
| CC(C)c1ccc(CNCCCC(=O)N2CCN(C(c3ccccc3)c3ccc(Cl)cc3)CC2)cc1 (stereo not drawn) | 280 | 80.2 | inhibition [9]: 80% |
| O=C(CCCNCc1c(Cl)cccc1Cl)N1CCN(C(c2ccccc2)c2ccc(Cl)cc2)CC1 (stereo not drawn) | 1020 | 78.4 |  |
| O=C(CCCNCc1ccc([N+](=O)[O-])cc1)N1CCN(C(c2ccccc2)c2ccc(Cl)cc2)CC1 (stereo not drawn) | 600 | 88.8 | inhibition [9]: 80% |
| O=C(CCCNCC1CCCCC1)N1CCN(C(c2ccccc2)c2ccc(Cl)cc2)CC1 (stereo not drawn) | 190 | 84.9 | Activity [3]: inactive; Activity [4]: Active; Time [10]: 24.32 s; inhibition [9]: 80%; Activity [6]: Active; Time [7]: 1.8 s |
| COc1ccc(CNCCCC(=O)N2CCN(C(c3ccccc3)c3ccc(Cl)cc3)CC2)cc1 (stereo not drawn) | 16100 | 49.6 |  |
| CCC(CC)CNCCCC(=O)N1CCN(C(c2ccccc2)c2ccc(Cl)cc2)CC1 (stereo not drawn) | 1540 | 16.8 |  |
| CC(C)CNCCCC(=O)N1CCN(C(c2ccccc2)c2ccc(Cl)cc2)CC1 (stereo not drawn) | 360 | 13.3 |  |
| Fc1ccc(C(c2ccc(F)cc2)N2CCN(C/C=C/c3ccccc3)CC2)cc1 [FLUNARIZINE] |  |  | Kd [11]: 3600 nM; Kd [12]: 840 nM; Kd [13]: 530 nM |
| CCNCCCC(=O)N1CCN(C(c2ccccc2)c2ccc(Cl)cc2)CC1 (stereo not drawn) | 420 | 20 |  |
| O=C(CCCNCc1ccccc1)N1CCN(C(c2ccccc2)c2ccc(Cl)cc2)CC1 (stereo not drawn) | 1670 | 69.8 |  |
| CN(C)c1ccc(CNCCCC(=O)N2CCN(C(c3ccccc3)c3ccc(Cl)cc3)CC2)cc1 (stereo not drawn) | 2320 | 10.8 |  |
| NCC1(CC(=O)O)CCCCC1 |  |  | Activity [3]: Active; Activity [4]: Active; Activity [6]: Active |
| COCC(=O)O[C@]1(CCN(C)CCCc2nc3ccccc3[nH]2)CCc2cc(F)ccc2[C@@H]1C(C)C [MIBEFRADIL] |  |  | IC50 [14]: 10000 nM |
